Published values of several laboratories.
Lines come from different studies, so protocols differ.
Target: Serine/threonine-protein kinase WNK2 (WNK2, Homo sapiens, UniProt Q9Y3S1)

CN([C@@H]1CCc2c(CC(=O)O)c3ccccc3n2C1)S(=O)(=O)c1ccc(F)cc1
remaining binding (cell-free assay; competition with immobilised ligand; 1 µM): 92%

Cc1ccc(NC(=O)c2ccc(C)c(C(F)(F)F)c2)cc1C#Cc1nn(C2CCC(O)CC2)c2ncnc(N)c12 (stereo not drawn)
remaining signal (cell-free assay; 10 µM): 105%

CCN(CC)c1ccc(C2=NNC(=O)CC2C)cc1[N+](=O)[O-] (stereo not drawn)
remaining activity (enzyme activity; inhibitor; 10 µM): 104%

CN(c1nccc(-c2cnn3ncccc23)n1)C1CC1
remaining binding (binding; 1 µM): 100%

O=C(Nc1cnn(-c2csc(C(=O)NC3COC3)c2)c1)Nc1ccccc1Cl
remaining activity (enzyme activity; inhibitor; 5 µM): 96.3%

CN1CC(Oc2cnc(C#N)cc2-c2ccn3nc(NC(=O)C4CC4)cc3c2)C1
inhibition (enzyme activity; inhibitor; 1 µM): 8%

O=C1Nc2ccc(Cl)cc2C1=Cc1cc(Cl)c(O)c(Cl)c1
remaining signal (cell-free assay; 0.5 µM): 115%

COc1cccc(CNC(=O)c2nc3scc(COCc4ccc(C(=O)O)cc4)c3c(=O)[nH]2)c1
remaining binding (cell-free assay; competition with immobilised ligand; 1 µM): 54.2%

Cc1ccc(Nc2nccc(N(C)c3ccc4c(C)n(C)nc4c3)n2)cc1S(N)(=O)=O
inhibition (enzyme activity; inhibitor; 10 µM): 26%

CC(C)(C)c1nc2c(s1)c1nc(N)ncc1c1ccc(NS(=O)(=O)c3c(F)cccc3F)c(F)c12
remaining activity (enzyme activity; inhibitor; radiometric; 1 µM): 101%

CCCOc1ccc(OC)c(F)c1C(=O)c1ccc(C(=O)N[C@@H]2CNC[C@H]2NC(=O)c2ccc3[nH]ncc3c2)cc1
remaining activity (enzyme activity; inhibitor; 10 µM): 92%

O=C1NC(=O)c2cc(Nc3ccc(F)cc3)c(Nc3ccc(F)cc3)cc21
remaining signal (cell-free assay; 0.5 µM): 110%

CO[C@@H](C)c1c(Nc2ccc([C@@H](N(C)C(=O)C3CCS(=O)(=O)CC3)C(F)(F)F)cc2)cnc2cc(Cl)nn12
remaining binding (cell-free assay; competition with immobilised ligand; 1 µM): 100%

CNC(=O)c1cc(Oc2ccc(NC(=O)Nc3ccc(Cl)c(C(F)(F)F)c3)cc2)ccn1
inhibition (enzyme activity; inhibitor; 10 µM): 13%

CC(=O)N1CCC(c2ccc(C(=O)NC(=N)N)cc2C(F)(F)F)CC1
remaining binding (cell-free assay; competition with immobilised ligand; 1 µM): 98%

Cc1cnc(NC2CCOCC2)nc1-n1cnc(C(=O)NC(CN)c2cc(F)cc(Cl)c2)c1 (stereo not drawn)
remaining activity (enzyme activity; inhibitor; radiometric; 1 µM): 85%

CCN(CC)CCNC(=O)c1c(C)[nH]c(/C=C2\C(=O)Nc3ccc(F)cc32)c1C
inhibition (enzyme activity; inhibitor; 10 µM): 23%

Nc1cnc(N2CCc3cc(S(=O)(=O)Nc4c(F)cc(Cl)cc4F)cc(N4CCCC4=O)c32)nc1
remaining binding (cell-free assay; competition with immobilised ligand; 1 µM): 100%
